This is an account of results in ChEMBL document CHEMBL1122610, “Dichloro[1,2-bis(4-hydroxyphenyl)ethylenediamine]platinum(II) complexes: an approach to develop compounds with a specific effect on the hormone-dependent mammary carcinoma” (J Med Chem, 1984).

Experiment [1] concerns Mus musculus. The experiment is described as follows: Antitumor activity against the ADJ/PC6 Plasmacytoma cells of the BALB/C mouse at a dose of 20 mg/kg after 38 days was determined in vivo; Value denoted as dead/test = 0/10. Type of experiment: functional, organism-based. The arrangement: dose 20 mg/kg. The method in brief: (§1)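 Female Balb/C mice, 14–18 g, inoculated subcutaneously with 5 × 10^6 ADJ/PC6 cells in 0.1 mL PBS (day 0). Compounds suspended in olive oil, given intraperitoneally as a single dose (day 1) or triple dose (days 1, 2, 3). Groups usually of 10 animals; cisplatin positive control. Test ran about 38 days; activity read as mean tumor volume as percent of untreated control (T/C, %).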

Experiment [2] concerns the target Estrogen receptor (Bos taurus) (UniProt Q9XSB5+P49884). The experiment is described as follows: In vitro inhibition of 1*10e-9 M [3H]estradiol binding to Estrogen receptor of calf uterine cytosol at 1*10e-5 M. Type of experiment: protein assay. A digest of the protocol: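 Competition of [3H]estradiol binding in calf uterine cytosol (final protein 5 mg/mL); bound and free ligand separated by dextran-coated charcoal; percent inhibition of binding reported.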

The test system of experiment [3] is Rattus norvegicus. The experiment is described as follows: Compound was tested for the increase in life span of L5222 Leukemia implanted rat at dose 20(60) mg/kg. Type of experiment: functional, organism-based. The method in brief: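 BD IX rats, 3–6 months old, half female and half male, six per dose group, given 1 × 10^6 L 5222 cells in 1.0 mL physiological saline intraperitoneally (day 0). Complex dissolved in olive oil at 1 mg/mL; three injections on days 1, 2, 3 or 1, 5, 9. Scored as percent increased life span (ILS).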

The test system of experiment [4] is Mus musculus. In words: Number of deaths against the ADJ/PC6 Plasmacytoma cells of the BALB/C mouse at a dose of 20 mg/kg after 37 days was determined in vivo; Value denoted as dead/test = 2/10. In kind it is functional, organism-based. The arrangement: dose 20 mg/kg.
In experiment [5] the test system is Mus musculus. The experiment is described as follows: Antitumor activity against the ADJ/PC6 Plasmacytoma cells of the BALB/C mouse at a dose of 15 mg/kg after 38 days was determined in vivo; Value denoted as dead/test = 1/10. Type of experiment: functional, organism-based. The arrangement: dose 15 mg/kg. The method in brief:
as §1

Experiment [6] concerns Rattus norvegicus. The experiment is described as follows: Compound was tested for the survival against L5222 Leukemia implanted rat at dose 20(60) mg/kg. In kind it is functional, organism-based. A digest of the protocol:
(§2)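 BD IX rats (3–6 months old, half female, half male), six per dose group, given 1 × 10^6 L 5222 cells in 1.0 mL physiological saline i.p. on day 0. The complex was in olive oil at a final 1 mg/mL and given i.p. as three injections, on days 1, 2, 3 or days 1, 5, 9. Read-out is median survival day and percent ILS.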

For experiment [7], the system named is Mus musculus. The experiment is described as follows: Number of deaths against the ADJ/PC6 Plasmacytoma cells of the BALB/C mouse at a dose of 15 mg/kg after 38 days was determined in vivo. In kind it is functional, organism-based. The arrangement: dose 15 mg/kg.
Experiment [8] deals with Mus musculus. The experiment is described as follows: Animals without tumor after the test against the ADJ/PC6 Plasmacytoma cells of the BALB/C mouse at a dose of 20 mg/kg after 37 days was determined in vivo. Type of experiment: functional, organism-based. The arrangement: dose 20 mg/kg.
Experiment [9] relates to Mus musculus. In words: Animals without tumor after the test against the ADJ/PC6 Plasmacytoma cells of the BALB/C mouse at a dose of 15 mg/kg after 38 days was determined in vivo. Type of experiment: functional, organism-based. The arrangement: dose 15 mg/kg.
Experiment [10] concerns Mus musculus. The experiment is described as follows: Number of deaths against the ADJ/PC6 Plasmacytoma cells of the BALB/C mouse at a dose of 20 mg/kg after 38 days was determined in vivo. Type of experiment: functional, organism-based. The arrangement: dose 20 mg/kg.
For experiment [11], the system named is Mus musculus. The experiment is described as follows: Antitumor activity against the ADJ/PC6 Plasmacytoma cells of the BALB/C mouse at a dose of 20 mg/kg after 37 days was determined in vivo. In kind it is functional, organism-based. The arrangement: dose 20 mg/kg. The method in brief: as §1
The test system of experiment [12] is Mus musculus. The experiment is described as follows: Animals without tumor after the test against the ADJ/PC6 Plasmacytoma cells of the BALB/C mouse at a dose of 20 mg/kg after 38 days was determined in vivo. Type of experiment: functional, organism-based. The arrangement: dose 20 mg/kg.
Experiment [13] deals with Mus musculus. The experiment is described as follows: Antitumor activity against the ADJ/PC6 Plasmacytoma cells of the BALB/C mouse at a dose of 8 mg/kg after 37 days was determined in vivo. In kind it is functional, organism-based. The arrangement: dose 8 mg/kg. A digest of the protocol:
as §1

A further experiment deals with MDA-MB-231. In words: In vitro incorporation of [3H]thymidine into hormone-independent MDA-MB 231 breast cancer cells. Type of experiment: functional, cell-based. Conditions: Homo sapiens. The method in brief:
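MDA-MB 231 cells grown in McCoy 5a with 10% newborn calf serum and gentamycin, switched to 5% serum 1 h before the experiment. Compounds added from fresh 1000-fold Me2SO concentrates (final solvent 0.1%). [3H]Thymidine incorporation into TCA-precipitable material measured. Mean of triplicates.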

Experiment [14] has as its system Rattus norvegicus. In words: Compound was tested for the survival against L5222 Leukemia implanted rat at dose 3.5(10.5) mg/kg. Type of experiment: functional, organism-based. The method in brief: as §2
The test system of experiment [15] is Mus musculus. The experiment is described as follows: Animals without tumor after the test against the ADJ/PC6 Plasmacytoma cells of the BALB/C mouse at a dose of 8 mg/kg after 37 days was determined in vivo. The arrangement: dose 8 mg/kg. Type of experiment: functional, organism-based.
A further experiment concerns ADJ/PC6. In words: In vitro incorporation of the [3H]thymidine into the ADJ/PC6 Plasmacytoma cells. Type of experiment: functional, cell-based. The conditions noted are these: Mus musculus. The method in brief: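 ADJ/PC6 tumor taken from passaged female Balb/C mice, minced and gently dispersed, then suspended in Eagle's MEM with 5% heat-inactivated horse serum, Hepes (5 mg/mL) and 0.1% Pluronic F 68, and filtered through gauze. Cells incubated 3 h at 37 °C with shaking, then pulsed with 1 μCi [methyl-3H]thymidine for 2 h. Ice-cold PBS stop, saline washes, sonication. Triplicates.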

For experiment [16], the system named is Mus musculus. In words: Number of deaths against the ADJ/PC6 Plasmacytoma cells of the BALB/C mouse at a dose of 8 mg/kg after 37 days was determined in vivo. Type of experiment: functional, organism-based. The arrangement: dose 8 mg/kg.
Experiment [17] has as its system Rattus norvegicus. In words: Compound was tested for the survival against L5222 Leukemia implanted rat at dose 3.5(10.5)mg/kg. In kind it is functional, organism-based. A digest of the protocol:
as §2

Values joined by “and” are separate entries in the source; they are usually repeats but may differ in a detail not shown here. Equal values may be shown once.

The term T/C denotes the result in the treated group divided by that in the control group, in per cent. For orientation: inhibition means the drop in the measured response relative to a control, in per cent. Broadly, the ILS is how much longer treated animals lived than controls. With “(+) R,R-dichloro-[1,2-bis(4-hydroxyphenyl)ethylenediamine]platinum (II)”, the T/C in the experiment on Mus musculus [1] is 0%; with Mus musculus [5], 1%; in the experiment on Mus musculus [11] it was 0%. Further, the inhibition in experiment [2] is 11% and 13.7% and 9.7%. Further, the ILS in the experiment with Rattus norvegicus [3] came out at 175%. Besides, the Deaths in the experiment with Mus musculus [4] worked out at 2; with Mus musculus [7], 1; with Mus musculus [10] it was 0. In the experiment with Rattus norvegicus [6], the Median day of survival worked out at 18. The figures for the Activity with Mus musculus [8], with Mus musculus [9] and in the experiment with Mus musculus [12] were 8, 7 and 7, respectively.

Consider CISPLATIN, for which, in the experiment on Mus musculus [13], the T/C was determined as 0%. Also, the ID50 with MDA-MB-231 came out at 650 nM; in the experiment with ADJ/PC6, 9.5 µM. The Median day of survival in the experiment on Rattus norvegicus [14] came to 17.5; in the experiment on Rattus norvegicus [17], 14.5. Besides, in the experiment on Mus musculus [15], the Activity worked out at 10. Moreover, in the experiment on Mus musculus [16], the Deaths was 0.
